Holding throughout (assay type): functional, organism-based
Settings in all cases: Microsome

The species named for experiment [1] is Mus musculus. The experiment is described as follows: The percent recovery of the addedglycolipid (100 ug) with the liposomes in Mice at 10% w/w (n = 2). The gist of the method: (§1)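 Glycolipid (0–50 μg; 5, 10 or 50% w/w) incubated with sonicated [3H]cholesteryl oleate-labeled egg PC liposomes (100 μg phospholipid) for 30 min at 37 °C. Incorporated and free glycolipid separated by FPLC on Superose-6 or Sephacryl S-1000, PBS pH 7.4 eluent, 50 μL/min. Galactose content of fractions measured by galactose oxidase assay. Recovery is given as percent of added glycolipid eluting with liposomes. Mean ± variation, n = 2.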

For experiment [2], the species on record is Mus musculus. Put plainly: The percent recovery of the addedglycolipid (100 ug) with the liposomes in Mice at 5% w/w (n = 2). The gist of the method:
as §1

The species named for experiment [3] is Mus musculus. Put plainly: The percent recovery of the addedglycolipid (100 ug) with the liposomes in Mice at 50% w/w (n = 2). The gist of the method:
as §1

Experiment [4] deals with Mus musculus. Put plainly: Uptake by the liver liposomes upon intravenous injection in Mice at 50% w/w (n = 2). In a few lines:
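Optional asialofetuin preinjection (50 mg/kg) given 1 min before. Liver lobules and blood sampled over time. At 30 min, liver 3H is expressed as % injected dose, corrected for serum radioactivity. Mean ± variation of two experiments.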

For experiment [5], the species on record is Mus musculus. The experiment is described as follows: The percent recovery of the addedglycolipid (100 ug) with the liposomes in Mice at 5% w/w of the compound. The gist of the method: as §1

These results are taken from ChEMBL document CHEMBL1132583, “Design and synthesis of novel amphiphilic dendritic galactosides for selective targeting of liposomes to the hepatic asialoglycoprotein receptor” (J Med Chem, 1999).

As for `CCCCCCCC/C=C\CCCCCCCC(=O)O[C@H]1CC[C@@]2(C)C(CC[C@H]3[C@@H]4CC[C@H](C(C)CCC(=O)NCCCC(=O)NCC(=O)NC(COCCC(=O)NCCCNC(=O)CCCCO[C@@H]5O[C@H](CO)[C@H](O)[C@@H](O)[C@H]5O)(COCCC(=O)NCCCNC(=O)CCCCO[C@@H]5O[C@H](CO)[C@H](O)[C@@H](O)[C@H]5O)COCCC(=O)NCCCNC(=O)CCCCO[C@@H]5O[C@H](CO)[C@H](O)[C@@H](O)[C@H]5O)[C@@]4(C)CC[C@@H]32)C1` (stereo partly specified), the values for the Recovery in the experiment filed under Mus musculus [1], in the experiment filed under Mus musculus [2] and in the experiment filed under Mus musculus [3] were 96.5%, 100% and 59.4%, respectively. The compound further gave an Uptake with Mus musculus [4] of 83.5%.
In the experiment filed under Mus musculus [5], `CCCCCCCC/C=C\CCCCCCCC(=O)O[C@H]1CC[C@@]2(C)C(=CC[C@H]3[C@@H]4CC[C@H](C(C)CCC(=O)NCCCC(=O)NCC(=O)NC(COCCC(=O)NCCCNC(=O)CCCCO[C@@H]5O[C@H](CO)[C@H](O)[C@@H](O)[C@H]5O)(COCCC(=O)NCCCNC(=O)CCCCO[C@@H]5O[C@H](CO)[C@H](O)[C@@H](O)[C@H]5O)COCCC(=O)NCCCNC(=O)CCCCO[C@@H]5O[C@H](CO)[C@H](O)[C@@H](O)[C@H]5O)[C@@]4(C)CC[C@@H]32)C1` (stereo partly specified) had a Recovery of 100%.
In the experiment listed under Mus musculus [5], `CCCCCCCC/C=C\CCCCCCCC(=O)O[C@H]1CC[C@@]2(C)C(=CC[C@H]3[C@@H]4CC[C@H](C(C)C(=O)NCCCC(=O)NCC(=O)NC(COCCC(=O)NCCCNC(=O)CCCCO[C@@H]5O[C@H](CO)[C@H](O)[C@@H](O)[C@H]5O)(COCCC(=O)NCCCNC(=O)CCCCO[C@@H]5O[C@H](CO)[C@H](O)[C@@H](O)[C@H]5O)COCCC(=O)NCCCNC(=O)CCCCO[C@@H]5O[C@H](CO)[C@H](O)[C@@H](O)[C@H]5O)[C@@]4(C)CC[C@@H]32)C1` (stereo partly specified) came in with a Recovery of 100%.
